Results from paper PMC10582670 (Clinical and Translational Science, 2023).
Where “and” joins values, the source holds several entries; their conditions need not be identical. Equal entries are not always repeated.

Test system: healthy volunteers
Assay: Safety and tolerability
Assay type: in vivo, human
Procedure, shortened: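 Healthy volunteers aged 18–55 y, BMI 18–30 kg/m², randomised double-blind 8:2 to once-daily oral drug or placebo for up to 14 days, with follow-up visits on days 21 and 42. Treatment-emergent AEs coded with MedDRA 23.1 and graded with the WHO toxicity scale, alongside ECGs, laboratory tests and vital signs. The safety population was all subjects receiving at least one dose.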

Compound: O=C(c1nc2n(n1)[C@H](c1ccccc1)C[C@@H]2F)C1CC1 [GDC‐8264]
- No. of TEAEs (MAD 50 mg q.d., n = 5): 10
- No. of deaths (MAD 50 mg q.d., n = 5): 0 no. of subjects (%)
- No. of subjects with at least one Related TEAE (MAD 50 mg q.d., n = 5): 3 (60.0) no. of subjects (%)
- No. of subjects with at least one Serious TEAE (MAD 50 mg q.d., n = 5): 0 no. of subjects (%)
- No. of subjects with at least one TEAE (MAD 50 mg q.d., n = 5): 3 (60.0) no. of subjects (%)
- No. of subjects withdrawn from study due to a TEAE (MAD 50 mg q.d., n = 5): 0 no. of subjects (%)
- TEAE Abdominal pain (MAD 50 mg q.d., n = 5): 0 no. of subjects (%)
- TEAE Back pain (MAD 50 mg q.d., n = 5): 0 no. of subjects (%)
- TEAE Catheter site pain (MAD 50 mg q.d., n = 5): 0 no. of subjects (%)
- TEAE Dermatitis contact (MAD 50 mg q.d., n = 5): 0 no. of subjects (%)
- TEAE Diarrhea (MAD 50 mg q.d., n = 5): 1 (20.0) no. of subjects (%)
- TEAE Dizziness (MAD 50 mg q.d., n = 5): 0 no. of subjects (%)
- TEAE Dyspepsia (MAD 50 mg q.d., n = 5): 1 (20.0) no. of subjects (%)
- TEAE Gastrointestinal sounds abnormal (MAD 50 mg q.d., n = 5): 0 no. of subjects (%)
- TEAE Gingivitis (MAD 50 mg q.d., n = 5): 0 no. of subjects (%)
- TEAE Headache (MAD 50 mg q.d., n = 5): 0 no. of subjects (%)
- TEAE Medical device site dermatitis (MAD 50 mg q.d., n = 5): 0 no. of subjects (%)
- TEAE Myalgia (MAD 50 mg q.d., n = 5): 0 no. of subjects (%)
- TEAE Nausea (MAD 50 mg q.d., n = 5): 0 no. of subjects (%)
- TEAE Presyncope (MAD 50 mg q.d., n = 5): 0 no. of subjects (%)
- TEAE Somnolence (MAD 50 mg q.d., n = 5): 0 no. of subjects (%)
- No. of TEAEs (MAD 100 mg q.d., n = 7): 32
- No. of deaths (MAD 100 mg q.d., n = 7): 0 no. of subjects (%)
- No. of subjects with at least one Related TEAE (MAD 100 mg q.d., n = 7): 5 (71.4) no. of subjects (%)
- No. of subjects with at least one Serious TEAE (MAD 100 mg q.d., n = 7): 0 no. of subjects (%)
- No. of subjects with at least one TEAE (MAD 100 mg q.d., n = 7): 7 (100) no. of subjects (%)
- No. of subjects withdrawn from study due to a TEAE (MAD 100 mg q.d., n = 7): 0 no. of subjects (%)
- TEAE Abdominal pain (MAD 100 mg q.d., n = 7): 2 (28.6) no. of subjects (%)
- TEAE Back pain (MAD 100 mg q.d., n = 7): 0 no. of subjects (%)
- TEAE Catheter site pain (MAD 100 mg q.d., n = 7): 2 (28.6) no. of subjects (%)
- TEAE Dermatitis contact (MAD 100 mg q.d., n = 7): 1 (14.3) no. of subjects (%)
- TEAE Diarrhea (MAD 100 mg q.d., n = 7): 2 (28.6) no. of subjects (%)
- TEAE Dizziness (MAD 100 mg q.d., n = 7): 2 (28.6) no. of subjects (%)
- TEAE Dyspepsia (MAD 100 mg q.d., n = 7): 0 no. of subjects (%)
- TEAE Gastrointestinal sounds abnormal (MAD 100 mg q.d., n = 7): 1 (14.3) no. of subjects (%)
- TEAE Gingivitis (MAD 100 mg q.d., n = 7): 2 (28.6) no. of subjects (%)
- TEAE Headache (MAD 100 mg q.d., n = 7): 2 (28.6) no. of subjects (%)
- TEAE Medical device site dermatitis (MAD 100 mg q.d., n = 7): 0 no. of subjects (%)
- TEAE Myalgia (MAD 100 mg q.d., n = 7): 0 no. of subjects (%)
- TEAE Nausea (MAD 100 mg q.d., n = 7): 1 (14.3) no. of subjects (%)
- TEAE Presyncope (MAD 100 mg q.d., n = 7): 1 (14.3) no. of subjects (%)
- TEAE Somnolence (MAD 100 mg q.d., n = 7): 3 (42.9) no. of subjects (%)
- No. of TEAEs (MAD All GDC-8264, n = 12): 42
- No. of deaths (MAD All GDC-8264, n = 12): 0 no. of subjects (%)
- No. of subjects with at least one Related TEAE (MAD All GDC-8264, n = 12): 8 (66.7) no. of subjects (%)
- No. of subjects with at least one Serious TEAE (MAD All GDC-8264, n = 12): 0 no. of subjects (%)
- No. of subjects with at least one TEAE (MAD All GDC-8264, n = 12): 10 no. of subjects (%) and 10 (83.3) no. of subjects (%)
- No. of subjects withdrawn from study due to a TEAE (MAD All GDC-8264, n = 12): 0 no. of subjects (%)
- TEAE Abdominal pain (MAD All GDC-8264, n = 12): 2 (16.7) no. of subjects (%)
- TEAE Back pain (MAD All GDC-8264, n = 12): 0 no. of subjects (%)
- TEAE Catheter site pain (MAD All GDC-8264, n = 12): 2 (16.7) no. of subjects (%)
- TEAE Dermatitis contact (MAD All GDC-8264, n = 12): 1 (8.3) no. of subjects (%)
- TEAE Diarrhea (MAD All GDC-8264, n = 12): 3 (25.0) no. of subjects (%)
- TEAE Dizziness (MAD All GDC-8264, n = 12): 2 (16.7) no. of subjects (%)
- TEAE Dyspepsia (MAD All GDC-8264, n = 12): 1 (8.3) no. of subjects (%)
- TEAE Gastrointestinal sounds abnormal (MAD All GDC-8264, n = 12): 1 (8.3) no. of subjects (%)
- TEAE Gingivitis (MAD All GDC-8264, n = 12): 2 (16.7) no. of subjects (%)
- TEAE Headache (MAD All GDC-8264, n = 12): 2 (16.7) no. of subjects (%)
- TEAE Medical device site dermatitis (MAD All GDC-8264, n = 12): 0 no. of subjects (%)
- TEAE Myalgia (MAD All GDC-8264, n = 12): 0 no. of subjects (%)
- TEAE Nausea (MAD All GDC-8264, n = 12): 1 (8.3) no. of subjects (%)
- TEAE Presyncope (MAD All GDC-8264, n = 12): 1 (8.3) no. of subjects (%)
- TEAE Somnolence (MAD All GDC-8264, n = 12): 3 (25.0) no. of subjects (%)
- No. of TEAEs (SAD (fasted) 5 mg, n = 6): 6
- No. of deaths (SAD (fasted) 5 mg, n = 6): 0 no. of subjects (%)
- No. of subjects with at least one Related TEAE (SAD (fasted) 5 mg, n = 6): 0 no. of subjects (%)
- No. of subjects with at least one Serious TEAE (SAD (fasted) 5 mg, n = 6): 0 no. of subjects (%)
- No. of subjects with at least one TEAE (SAD (fasted) 5 mg, n = 6): 5 (83.3) no. of subjects (%)
- No. of subjects withdrawn from study due to a TEAE (SAD (fasted) 5 mg, n = 6): 0 no. of subjects (%)
- TEAE Abdominal pain (SAD (fasted) 5 mg, n = 6): 1 (16.7) no. of subjects (%)
- TEAE Back pain (SAD (fasted) 5 mg, n = 6): 0 no. of subjects (%)
- TEAE Catheter site pain (SAD (fasted) 5 mg, n = 6): 1 (16.7) no. of subjects (%)
- TEAE Dermatitis contact (SAD (fasted) 5 mg, n = 6): 1 (16.7) no. of subjects (%)
- TEAE Diarrhea (SAD (fasted) 5 mg, n = 6): 0 no. of subjects (%)
- TEAE Dizziness (SAD (fasted) 5 mg, n = 6): 0 no. of subjects (%)
- TEAE Dyspepsia (SAD (fasted) 5 mg, n = 6): 1 (16.7) no. of subjects (%)
- TEAE Gastrointestinal sounds abnormal (SAD (fasted) 5 mg, n = 6): 0 no. of subjects (%)
- TEAE Gingivitis (SAD (fasted) 5 mg, n = 6): 0 no. of subjects (%)
- TEAE Headache (SAD (fasted) 5 mg, n = 6): 1 (16.7) no. of subjects (%)
- TEAE Medical device site dermatitis (SAD (fasted) 5 mg, n = 6): 0 no. of subjects (%)
- TEAE Myalgia (SAD (fasted) 5 mg, n = 6): 0 no. of subjects (%)
- TEAE Nausea (SAD (fasted) 5 mg, n = 6): 0 no. of subjects (%)
- TEAE Presyncope (SAD (fasted) 5 mg, n = 6): 0 no. of subjects (%)
- TEAE Somnolence (SAD (fasted) 5 mg, n = 6): 0 no. of subjects (%)
- No. of TEAEs (SAD (fasted) 25 mg, n = 6): 6
- No. of deaths (SAD (fasted) 25 mg, n = 6): 0 no. of subjects (%)
- No. of subjects with at least one Related TEAE (SAD (fasted) 25 mg, n = 6): 0 no. of subjects (%)
- No. of subjects with at least one Serious TEAE (SAD (fasted) 25 mg, n = 6): 0 no. of subjects (%)
- No. of subjects with at least one TEAE (SAD (fasted) 25 mg, n = 6): 4 (66.7) no. of subjects (%)
- No. of subjects withdrawn from study due to a TEAE (SAD (fasted) 25 mg, n = 6): 0 no. of subjects (%)
- TEAE Abdominal pain (SAD (fasted) 25 mg, n = 6): 1 (16.7) no. of subjects (%)
- TEAE Back pain (SAD (fasted) 25 mg, n = 6): 0 no. of subjects (%)
- TEAE Catheter site pain (SAD (fasted) 25 mg, n = 6): 0 no. of subjects (%)
- TEAE Dermatitis contact (SAD (fasted) 25 mg, n = 6): 0 no. of subjects (%)
- TEAE Diarrhea (SAD (fasted) 25 mg, n = 6): 0 no. of subjects (%)
- TEAE Dizziness (SAD (fasted) 25 mg, n = 6): 0 no. of subjects (%)
- TEAE Dyspepsia (SAD (fasted) 25 mg, n = 6): 0 no. of subjects (%)
- TEAE Gastrointestinal sounds abnormal (SAD (fasted) 25 mg, n = 6): 0 no. of subjects (%)
- TEAE Gingivitis (SAD (fasted) 25 mg, n = 6): 0 no. of subjects (%)
- TEAE Headache (SAD (fasted) 25 mg, n = 6): 2 (33.3) no. of subjects (%)
- TEAE Medical device site dermatitis (SAD (fasted) 25 mg, n = 6): 0 no. of subjects (%)
- TEAE Myalgia (SAD (fasted) 25 mg, n = 6): 0 no. of subjects (%)
- TEAE Nausea (SAD (fasted) 25 mg, n = 6): 0 no. of subjects (%)
- TEAE Presyncope (SAD (fasted) 25 mg, n = 6): 1 (16.7) no. of subjects (%)
- TEAE Somnolence (SAD (fasted) 25 mg, n = 6): 0 no. of subjects (%)
